Assay [1] is described as follows: reducers of endogenous Her2 protein level, primary screen, SKBR3 breast tumor cells, AlphaScreen, ATP viability (AID 461;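 active = Her2 level under about 52% in both replicate screens, with viability over 70% of control, limit read from the data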;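 as to Her2 level: lower value means less Her2 protein in the cells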;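 as to viability: percent of carrier control wells set as 100% viability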). As to conditions: 18-24 h, measured here: SKBR3 viability, ATP luminescence, at 10 µM.
The target in assay [2] is Receptor tyrosine-protein kinase erbB-2 (Homo sapiens) (UniProt P04626). The description is as above. As to conditions: 18-24 h, at 10 µM, stronger effect = lower value.
Assay [3] can be described thus: SK-BR-3 cell growth inhibitors, pilot screen, 24 h, human (AID 572;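 active = viability at or below 10% of carrier control in both of two separate runs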;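 also: compound exposure lasted between 18 and 24 h rather than exactly 24 h; 100% = carrier-treated control wells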). As to conditions: SK-BR-3 viability, CellTiter-Glo luminescence, at 10 µM, stronger effect = lower value.
Assay [4] can be described thus: HUVEC growth inhibition – cell-based, human, primary screen (AID 575;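 active = viability at or below 30% in both replicate assays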;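 also: 100% = median of untreated cell wells with 0.1% DMSO on each plate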). As to conditions: HUVEC proliferation, CellTiter-Glo luminescence, 72 h; at 10 µM; stronger effect = lower value. In outline: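 Timing: 72 h treatment at 37 °C; material: HUVEC primary cells; technique: CellTiter-Glo luminescence measuring cellular ATP; controls: vehicle and MePR control wells; measure: percent of median DMSO-control luminescence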
On the technique in general: In ATP-based viability assays light output follows the ATP content of the culture.

Assay [5] can be described thus: growth inhibitors of H69AR lung tumor, primary screen, human, duplicate replicates (AID 580;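 active = viability at or under a set limit in both replicates, limit being median viability minus 3 SD, cut at about 48% in these data, passing the limit was not always enough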;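 also: 100% = mean luminescence of untreated wells and 0% = no signal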). As to conditions: H69AR lung tumor cells viability, ATP luminescence, 72 h; at 10 µM; stronger effect = lower value.
The nature of assay [6]: reversal of MRP1-mediated doxorubicin resistance, pilot screen, H69AR cells, doxorubicin co-treatment (AID 601;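 active = viability loss from added drug above about 55%, and viability with drug at most 40%, in both replicates, limit read from the data, passing the limit was not always enough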). Conditions: CellTiter-Glo, 72 h, at 10 µM; for differential viability (reversal): stronger effect = higher value.
A short description of assay [7]: 384-well plate pilot, post-Golgi transport modulator project, inhibition of yeast transport mutant growth (AID 636; in the data active = inhibition above about 31%). As to conditions: absorbance 615 nm, about 18 h, stronger effect = higher value.
Assay [8] in a line: growth suppression of yeast trafficking mutant, preliminary HTS, modulators of trafficking downstream of Golgi apparatus project, 1536-format plate, OD 615 nm (AID 637). Conditions: yeast transport mutant growth, absorbance 615 nm, 18 h; stronger effect = higher value.
Where [9] appears, read: H69AR cells + 2 uM doxorubicin, measured here: viability with 2 uM doxorubicin, stronger effect = lower value.
[10] abbreviates: H69AR cells, compound alone cytotoxicity.

SMILES strings stand for the structures. Calls of active or inactive are those of the source. Rule as the data show it, unless noted: active = inhibition above about 30%; inactive = the rest.

Chain of Receptor tyrosine-protein kinase erbB-2 (Homo sapiens) (P04626 whole entry, looked up): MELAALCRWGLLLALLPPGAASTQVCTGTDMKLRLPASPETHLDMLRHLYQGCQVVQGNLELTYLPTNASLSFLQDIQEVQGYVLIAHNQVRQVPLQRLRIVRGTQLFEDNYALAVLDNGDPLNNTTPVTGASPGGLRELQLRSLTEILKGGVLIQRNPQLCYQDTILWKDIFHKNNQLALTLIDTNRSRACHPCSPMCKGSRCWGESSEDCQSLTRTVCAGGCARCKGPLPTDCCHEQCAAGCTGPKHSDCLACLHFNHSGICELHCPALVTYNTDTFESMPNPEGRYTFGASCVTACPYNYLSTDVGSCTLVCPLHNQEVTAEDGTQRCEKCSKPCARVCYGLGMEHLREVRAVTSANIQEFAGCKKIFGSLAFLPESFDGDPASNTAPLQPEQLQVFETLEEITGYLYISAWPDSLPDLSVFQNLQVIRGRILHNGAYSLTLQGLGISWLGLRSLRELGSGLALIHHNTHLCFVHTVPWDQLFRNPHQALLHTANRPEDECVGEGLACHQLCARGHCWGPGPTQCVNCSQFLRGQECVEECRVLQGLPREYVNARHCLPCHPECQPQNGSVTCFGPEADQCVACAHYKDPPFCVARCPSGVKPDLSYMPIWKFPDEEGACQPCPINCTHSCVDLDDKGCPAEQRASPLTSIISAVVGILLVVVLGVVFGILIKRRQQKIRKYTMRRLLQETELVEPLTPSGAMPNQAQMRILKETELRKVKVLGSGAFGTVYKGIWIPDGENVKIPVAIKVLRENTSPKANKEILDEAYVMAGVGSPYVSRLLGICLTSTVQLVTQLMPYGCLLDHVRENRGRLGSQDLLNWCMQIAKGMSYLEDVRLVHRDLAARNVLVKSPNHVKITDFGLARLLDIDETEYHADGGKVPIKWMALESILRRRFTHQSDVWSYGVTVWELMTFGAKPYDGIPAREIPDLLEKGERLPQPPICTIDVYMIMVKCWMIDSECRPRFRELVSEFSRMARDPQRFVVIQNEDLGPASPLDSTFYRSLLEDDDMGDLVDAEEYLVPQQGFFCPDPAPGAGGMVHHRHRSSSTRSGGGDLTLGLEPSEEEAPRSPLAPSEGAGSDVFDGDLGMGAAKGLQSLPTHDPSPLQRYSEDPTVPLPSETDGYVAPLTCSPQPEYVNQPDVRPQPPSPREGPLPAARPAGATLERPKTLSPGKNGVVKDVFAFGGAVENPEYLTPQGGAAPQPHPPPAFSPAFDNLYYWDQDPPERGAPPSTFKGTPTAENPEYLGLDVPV

Take `COc1ccc(OCC(=O)Nc2cccc3ncccc23)cc1`: the viability (in general, a read-out of living cells in per cent, often relative to untreated cells) is 98% in assay [1]; 98% (inactive) in assay [3]; 104% (inactive) in assay [4]; 91.4% (inactive) in assay [5]; 91.2% in assay [6] (setting [9]); 91.4% in assay [6] (setting [10]). For the same compound, the Her2 level in assay [2] was 94.5% (inactive). Further, the differential viability (reversal) in assay [6] (H69AR cells + 2 uM doxorubicin) is 0.15% (inactive). Further, the inhibition – broadly, the relative decrease from the control value, in per cent – is -3.73% (inactive) in assay [7] and 3.61% (inactive) in assay [8].
As to `CC1(C)CC(=O)C2=C(C1)OC(=O)C2(NC(=O)c1cccs1)C(F)(F)F` (stereo not given), the viability in assay [1] was 102%; in assay [3], 102% (inactive); in assay [4], 88.3% (inactive); in assay [5], 98% (inactive); in assay [6] (setting [9]), 94.2%; in assay [6] (setting [10]), 98%. In addition, the Her2 level in assay [2] was 83% (inactive). Also, in assay [6] (H69AR cells + 2 uM doxorubicin), the differential viability (reversal) was 3.83% (inactive). Further, the inhibition was -4.05% (inactive) in assay [7] and 12.2% (inactive) in assay [8].
With `Cc1cccc(OCC(=O)N(Cc2cccs2)C2CCS(=O)(=O)C2)c1C` (stereo not given), the viability was 96.5% in assay [1]; 96.5% (inactive) in assay [3]; 72.8% (inactive) in assay [4]; 94.6% (inactive) in assay [5]; 91.4% in assay [6] (setting [9]); 94.6% in assay [6] (setting [10]). Further, in assay [2], the Her2 level is 83.5% (inactive). Further, the differential viability (reversal) in assay [6] (H69AR cells + 2 uM doxorubicin) is 3.22% (inactive). Also, the figures for the inhibition in assay [7] and in assay [8] were -6.35% (inactive) and 3.02% (inactive), respectively.
Take `CC(=O)Nn1c(C)nnc1-n1nc(C)cc1C`: the viability in assay [1] was 126%; in assay [3], 126% (inactive); in assay [4] it was 77.5% (inactive); in assay [5], 97.8% (inactive); in assay [6] (setting [9]), 93.4%; in assay [6] (setting [10]) it was 97.8%. In addition, the Her2 level in assay [2] is 112% (inactive). Further, the differential viability (reversal) in assay [6] (H69AR cells + 2 uM doxorubicin) was 4.38% (inactive). The inhibition is -1.95% (inactive) in assay [7] and -1.64% (inactive) in assay [8].
For `Cc1sc2ncnc(OCC(=O)N3CCN(S(=O)(=O)c4ccccc4)CC3)c2c1C`, the viability in assay [1] was 69.5%; in assay [3], 69.5% (inactive); in assay [4] it was 100% (inactive); in assay [5] it was 92.7% (inactive); in assay [6] (setting [9]), 80.7%; in assay [6] (setting [10]) it was 92.7%. For the same compound, the Her2 level in assay [2] was 84.5% (inactive). In addition, in assay [6] (H69AR cells + 2 uM doxorubicin), the differential viability (reversal) was 12% (inactive). The inhibition in assay [7] is -1.32% (inactive); in assay [8], 0.95% (inactive).
For `CC(C)(C)Nc1nc(NC(C)(C)C)nc(-n2ccnc2)n1`, the viability was 122% in assay [1]; 122% (inactive) in assay [3]; 69% (inactive) in assay [4]; 88.6% (inactive) in assay [5]; 87.6% in assay [6] (setting [9]); 88.6% in assay [6] (setting [10]). Further, in assay [2], the Her2 level is 80% (inactive). Further, the differential viability (reversal) in assay [6] (H69AR cells + 2 uM doxorubicin) is 1.06% (inactive). The inhibition in assay [7] was -0.26% (inactive); in assay [8], 10.8% (inactive).
Consider `COc1cccc(OC)c1C(=O)n1nc(C)cc1C`, for which the viability in assay [1] was 84.5%; in assay [3], 84.5% (inactive); in assay [4] it was 110% (inactive); in assay [5], 98.8% (inactive); in assay [6] (setting [9]), 95.5%; in assay [6] (setting [10]) it was 98.8%. In assay [2], the Her2 level is 87% (inactive). Further, in assay [6] (H69AR cells + 2 uM doxorubicin), the differential viability (reversal) was 3.22% (inactive). The inhibition was 1.18% (inactive) in assay [7] and 4.1% (inactive) in assay [8].
For `O=C(N1CCN(Cc2ccccc2)CC1)C12CC3CC(CC(C3)C1)C2`, the viability in assay [1] was 83%; in assay [3], 83% (inactive); in assay [4], 80.4% (inactive); in assay [5] it was 83.4% (inactive); in assay [6] (setting [9]) it was 88.9%; in assay [6] (setting [10]), 83.4%. Moreover, in assay [2], the Her2 level is 98% (inactive). Moreover, in assay [6] (H69AR cells + 2 uM doxorubicin), the differential viability (reversal) was -5.52% (inactive). Also, the inhibition in assay [7] is -5.54% (inactive); in assay [8], -0.67% (inactive).
As to `c1ccc(-c2nnc(CN3CCC4(CC3)OCCO4)o2)cc1`, the viability is 110% in assay [1]; 110% (inactive) in assay [3]; 96.9% (inactive) in assay [4]; 98.7% (inactive) in assay [5]; 90.2% in assay [6] (setting [9]); 98.7% in assay [6] (setting [10]). The Her2 level in assay [2] is 91.5% (inactive). In addition, in assay [6] (H69AR cells + 2 uM doxorubicin), the differential viability (reversal) was 8.52% (inactive). In addition, the inhibition in assay [7] is -0.79% (inactive); in assay [8] it was 14.5% (inactive).
For `CCC1C(=O)N=C(SCC(=O)Nc2cccc3ccccc23)NC1=O` (stereo not given), the viability is 112% in assay [1]; 112% (inactive) in assay [3]; 106% (inactive) in assay [4]; 82.3% (inactive) in assay [5]; 92.1% in assay [6] (setting [9]); 82.3% in assay [6] (setting [10]). The Her2 level in assay [2] was 100% (inactive). The differential viability (reversal) in assay [6] (H69AR cells + 2 uM doxorubicin) is -9.84% (inactive). Also, the inhibition in assay [7] was -3.24% (inactive); in assay [8], 0.63% (inactive).
With `CCOC(=O)CSc1nnc(NC(=O)c2cccc(S(=O)(=O)N3CCCCC3)c2)s1`, the viability in assay [1] was 94%; in assay [3], 94% (inactive); in assay [4], 79.6% (inactive); in assay [5] it was 101% (inactive); in assay [6] (setting [9]), 91.2%; in assay [6] (setting [10]) it was 101%. In assay [2], the Her2 level is 87.5% (inactive). Further, in assay [6] (H69AR cells + 2 uM doxorubicin), the differential viability (reversal) is 9.55% (inactive). Besides, the values for the inhibition in assay [7] and in assay [8] were -3.03% (inactive) and -1.67% (inactive), respectively.
As to `OC1C[N+]2(CCCCC2)C1`, the viability in assay [1] is 98%; in assay [3], 98% (inactive); in assay [4] it was 99.6% (inactive); in assay [5], 109% (inactive); in assay [6] (setting [9]), 95.6%; in assay [6] (setting [10]), 109%. Moreover, the Her2 level in assay [2] was 82% (inactive). Also, the differential viability (reversal) in assay [6] (H69AR cells + 2 uM doxorubicin) is 13% (inactive). Further, the inhibition was -4.8% (inactive) in assay [7] and -3.23% (inactive) in assay [8].
In the case of `Clc1ccc(Cn2ncc3c(NCc4cccnc4)ncnc32)cc1`, the viability was 77.5% in assay [1]; 77.5% (inactive) in assay [3]; 90.5% (inactive) in assay [4]; 92% (inactive) in assay [5]; 96.1% in assay [6] (setting [9]); 92% in assay [6] (setting [10]). Also, in assay [2], the Her2 level is 86% (inactive). Besides, the differential viability (reversal) in assay [6] (H69AR cells + 2 uM doxorubicin) is -4.09% (inactive). Besides, the results for the inhibition in assay [7] and in assay [8] were -0.53% (inactive) and 3.77% (inactive), respectively.
`CCOCCCNS(=O)(=O)c1ccc2c(c1)oc(=O)n2CC(=O)OCC`: the viability was 107% in assay [1]; 107% (inactive) in assay [3]; 104% (inactive) in assay [4]; 94.3% (inactive) in assay [5]; 103% in assay [6] (setting [9]); 94.3% in assay [6] (setting [10]). Besides, the Her2 level in assay [2] was 98.5% (inactive). Moreover, the differential viability (reversal) in assay [6] (H69AR cells + 2 uM doxorubicin) is -8.29% (inactive). In addition, the inhibition in assay [7] is -4.74% (inactive); in assay [8], -1.27% (inactive).
